This is an account of results in ChEMBL document CHEMBL1122926, “Potential radiosensitizing agents. 7. 4(5)-Iodo-5(4)-nitroimidazole derivatives” (J Med Chem, 1985).

Series [1] is described as follows: Compound evaluated for the partition coefficient (PC). The series is classed as physicochemical. Conditions: octanol/water. In outline: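 Octanol/phosphate buffer (0.1 M, pH 7.4) partition, equal volumes, stirred 1 h at room temperature. Nitroimidazole concentration in each phase measured spectrophotometrically.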
The nature of series [2]: Evaluated for sensitizer enhancement ratio determined by dividing the D0 value from the control radiation survival curve by the […] from the radiation survival curve in the presence at a concentration of 0.5 mM. It counts as functional. In short, it runs like this:
(§1)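 Hypoxic asynchronous V-79 monolayers in sealed containers (95% N2/5% CO2 purge) with drug present. Irradiated at room temperature by linear accelerator, 180 rad/min, 400–2400 rad, for full survival curves by colony formation. SER is the D0 of hypoxic control cells divided by the D0 of hypoxic drug-treated cells. Drug given at maximum nontoxic 2-h concentration, up to 1 mM.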

A short description of series [3]: Compound evaluated in vitro for the dose required to kill 50% of chinese hamster cells measured by colony formation […]. It counts as functional. Conditions: Cricetulus griseus, read-out: ED50 (the source's name). In short, it runs like this: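 Chinese hamster V-79 cells, about 200 per dish, attached 2 h in MEM + 15% fetal calf serum. Exposed to a range of drug concentrations for 2 h at 37 °C, in air or hypoxia (95% N2/5% CO2 purge, 90 min). Drug then replaced by fresh medium, 6-day incubation, colonies stained with methylene blue and counted. ED50 read from concentration vs. percent survival graphs.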

The nature of series [4]: Evaluated for sensitizer enhancement ratio determined by dividing the D0 value from the control radiation survival curve by the […] from the radiation survival curve in the presence at a concentration of 0.1 mM. The series is classed as functional. In short, it runs like this: as §1
A short description of series [5]: Evaluated for sensitizer enhancement ratio determined by dividing the D0 value from the control radiation survival curve by the […] from the radiation survival curve in the presence at a concentration of 1.0 mM.
Series [6] in a line: Evaluated for sensitizer enhancement ratio determined by dividing the D0 value from the control radiation survival curve by the […] from the radiation survival curve in the presence at a concentration of 1.0 mM. The series is classed as functional. In outline: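 V-79 Chinese hamster asynchronous monolayers in MEM with 15% fetal calf serum. Cells made hypoxic in sealed containers purged with 95% N2/5% CO2 for 90 min, drug exposure 2 h. Irradiated at room temperature by linear accelerator at 180 rad/min, 400–2400 rad. Colonies counted after 6 days at 37 °C. SER = D0 of hypoxic controls / D0 of hypoxic drug-treated cells.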

The nature of series [7]: Evaluated for sensitizer enhancement ratio determined by dividing the D0 value from the control radiation survival curve by the […] from the radiation survival curve in the presence at a concentration of 0.025 mM. The series is classed as functional. In short, it runs like this:
as §1

Series [8] can be described thus: Evaluated for sensitizer enhancement ratio determined by dividing the D0 value from the control radiation survival curve by the […] from the radiation survival curve in the presence at a concentration of 0.25 mM. The series is classed as functional. In outline: as §1
Series [9] can be described thus: Evaluated for sensitizer enhancement ratio determined by dividing the D0 value from the control radiation survival curve by the […] from the radiation survival curve in the presence at a concentration of 0.05 mM. The series is classed as functional. In outline: as §1

The compound `Cn1cnc(I)c1[N+](=O)[O-]` yielded a PC in [1] of 19.4. In addition, the Ratio in [2] was 2.4. In addition, in series [3], the EC50 was 820 µM.
In turn, `CCOC(=O)Cn1cnc(I)c1[N+](=O)[O-]` displayed a PC in [1] of 8.6. In addition, the Ratio in series [4] turned out to be 1.8. Further, the EC50 in series [3] was determined as 180 µM.
With `O=C(Cn1cnc([N+](=O)[O-])c1I)NCc1ccc[n+]([O-])c1`, in series [1], the PC worked out at 0.04. The EC50 in [3] was greater than 1000 µM. Besides, in series [5], the Ratio turned out to be 1.2.
In turn, `O=[N+]([O-])c1[nH]cnc1I` came in with a PC in series [1] of 1.9. Further, the Ratio in [6] was found to be 1.1. For the same compound, in [3], the EC50 was greater than 1000 µM.
For `COCC(O)Cn1cnc([N+](=O)[O-])c1I` (stereo not given), the PC in series [1] amounted to 2.6. In addition, the Ratio in series [4] is 1.6. Also, the EC50 in series [3] is 170 µM.
`CCOC(=O)Cn1cnc([N+](=O)[O-])c1I` came in with a PC in series [1] of 3.7. For the same compound, the Ratio in series [7] came to 1.7. Further, the EC50 in [3] came to 60 µM.
The compound `O=C(Cn1cnc([N+](=O)[O-])c1I)NCc1cccnc1` registered a PC in [1] of 2.9. Further, the Ratio in series [8] was found to be 1.5. Also, the EC50 in series [3] worked out at 650 µM.
Consider `Cn1cnc([N+](=O)[O-])c1I`, for which the PC in series [1] came out at 10.1. The Ratio in [9] was 2.5. For the same compound, in [3], the EC50 came out at 140 µM.
`COCC(O)Cn1cnc(I)c1[N+](=O)[O-]` (stereo not given) came in with a PC in series [1] of 7.8. The Ratio in series [4] amounted to 1.4. Moreover, the EC50 in series [3] amounted to 480 µM.
In the case of `O=C(Cn1cnc(I)c1[N+](=O)[O-])NCc1cccnc1`, in series [1], the PC worked out at 7.6. In [4], the Ratio is 1.7. The EC50 in [3] came out at 180 µM.
